Reference: ChEMBL document CHEMBL1155485, “Pyrimidine ribonucleotides with enhanced selectivity as P2Y(6) receptor agonists: novel 4-alkyloxyimino, (S)-methanocarba, and 5'-triphosphate gamma-ester modifications” (J Med Chem, 2010)

Tests used:
P2Y purinoceptor 2 [1] = molecular target: T1, P2Y purinoceptor 2 (Homo sapiens, UniProt P41231); test: Agonist activity at human recombinant P2Y2 receptor expressed in human 1321N1 cells assessed as [3H]inositol phosphate production by scintillation proximity assay; assay type: functional, cell-based
Outline: (§1)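 Stably transfected 1321N1 astrocytoma cells (human P2Y2, P2Y4 or P2Y6 receptor) seeded at 20,000 cells/well two days before assay; labelled 16 h with myo-[3H]inositol (1.0 μCi) in serum-free inositol-free DMEM. Agonist added in HEPES pH 7.3/HBSS with LiCl (50 mM, fivefold stock), 30 min at 37°C; stopped with ice-cold 50 mM formic acid. [3H]inositol phosphates read by SPA.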

P2Y purinoceptor 6 [2] = molecular target: T2, P2Y purinoceptor 6 (Homo sapiens, UniProt Q15077); test: Agonist activity at human recombinant P2Y6 receptor expressed in human 1321N1 cells assessed as [3H]inositol phosphate production by scintillation proximity assay; assay type: functional, cell-based; outline: as §1
P2Y purinoceptor 4 = P2Y purinoceptor 4 (Homo sapiens, UniProt P51582); test: Agonist activity at human recombinant P2Y4 receptor expressed in human 1321N1 cells assessed as [3H]inositol phosphate production by scintillation proximity assay; assay type: functional, cell-based; outline: as §1
[3] = Stability assessed as half life in aqueous acidic solution at pH 1.2 by HPLC; assay type: physicochemical; conditions: buffer
Outline: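 Nucleotide (10 μL of 2 mg/mL aqueous stock) mixed with 90 μL of HCl/NaCl buffer pH 1.2 and held at 37°C. Aliquots taken at intervals were diluted tenfold in water or 5 mM TBAP and run on reverse-phase HPLC with a 5 mM TBAP–acetonitrile gradient. Half-life was derived from peak area.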

[4] = Stability assessed as half life by HPLC in presence of human 1321N1 cell membranes; assay type: ADME, cell-based
Outline: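 Nucleotide (10 μL of 2 mg/mL aqueous stock) mixed with 90 μL of astrocytoma cell membrane suspension in Dulbecco's PBS pH 7.4 (final protein 14.9 μg/mL), incubated at 37°C. At intervals, aliquots were diluted tenfold in water or 5 mM TBAP and analysed by reverse-phase HPLC (TBAP–acetonitrile gradient). Half-life was taken from peak area.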

P2Y purinoceptor 2 [5] = molecular target: T1, P2Y purinoceptor 2; test: Agonist activity at human recombinant P2Y2 receptor expressed in human 1321N1 cells assessed as [3H]inositol phosphate production at 10 uM by scintillation proximity assay; assay type: functional, cell-based
Homo sapiens [6] = species on record: Homo sapiens; test: Selectivity ratio of EC50 for human P2Y2 receptor to EC50 for human P2Y6 receptor
Homo sapiens [7] = species on record: Homo sapiens; test: Selectivity ratio of EC50 for human P2Y4 receptor to EC50 for human P2Y6 receptor
P2Y purinoceptor 6 [8] = molecular target: T2, P2Y purinoceptor 6; test: Agonist activity at human recombinant P2Y6 receptor expressed in human 1321N1 cells assessed as [3H]inositol phosphate production up to 10 uM by scintillation proximity assay; assay type: functional, cell-based
Outline: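 Human 1321N1 astrocytoma cells stably expressing the human P2Y2 or P2Y6 receptor, seeded at 20,000 cells/well two days before assay. Inositol lipids labelled for 16 h with 1.0 μCi myo-[3H]inositol in serum-free, inositol-free DMEM. Agonist added in HEPES pH 7.3/HBSS with LiCl, 30 min at 37°C. Stopped with ice-cold 50 mM formic acid; [3H]inositol phosphates counted by scintillation proximity assay. Triplicates.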

Chain of P2Y purinoceptor 4 (P51582 whole entry): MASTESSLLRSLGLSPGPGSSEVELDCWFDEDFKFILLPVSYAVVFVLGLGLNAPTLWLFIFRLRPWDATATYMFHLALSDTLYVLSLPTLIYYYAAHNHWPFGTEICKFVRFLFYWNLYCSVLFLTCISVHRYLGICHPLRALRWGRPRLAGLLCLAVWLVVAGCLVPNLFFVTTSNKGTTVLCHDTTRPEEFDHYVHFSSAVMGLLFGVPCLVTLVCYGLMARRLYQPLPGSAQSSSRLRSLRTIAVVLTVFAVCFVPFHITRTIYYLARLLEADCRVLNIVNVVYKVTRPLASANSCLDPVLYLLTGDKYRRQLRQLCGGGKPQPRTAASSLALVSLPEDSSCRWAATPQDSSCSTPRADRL
T1 sequence (P41231 whole entry): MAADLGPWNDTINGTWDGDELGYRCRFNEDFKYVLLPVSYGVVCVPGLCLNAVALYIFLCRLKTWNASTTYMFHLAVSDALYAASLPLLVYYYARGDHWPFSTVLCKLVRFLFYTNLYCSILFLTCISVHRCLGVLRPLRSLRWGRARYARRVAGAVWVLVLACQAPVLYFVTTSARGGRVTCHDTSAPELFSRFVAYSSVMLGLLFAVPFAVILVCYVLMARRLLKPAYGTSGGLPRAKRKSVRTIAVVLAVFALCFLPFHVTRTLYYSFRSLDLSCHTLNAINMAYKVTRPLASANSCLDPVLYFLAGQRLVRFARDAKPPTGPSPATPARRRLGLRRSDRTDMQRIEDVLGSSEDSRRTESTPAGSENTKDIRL
T2 sequence (Q15077 whole entry): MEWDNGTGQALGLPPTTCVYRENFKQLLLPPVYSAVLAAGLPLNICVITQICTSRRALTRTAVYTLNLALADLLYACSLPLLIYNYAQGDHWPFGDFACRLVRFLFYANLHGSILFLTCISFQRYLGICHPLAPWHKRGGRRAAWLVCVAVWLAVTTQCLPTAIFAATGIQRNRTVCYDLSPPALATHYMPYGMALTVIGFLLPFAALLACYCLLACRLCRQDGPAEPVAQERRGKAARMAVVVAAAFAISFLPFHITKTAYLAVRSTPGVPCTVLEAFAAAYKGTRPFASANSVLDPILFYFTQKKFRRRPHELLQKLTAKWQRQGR

Row | SMILES | EC50 (P2Y purinoceptor 2 [1]) [µM] | EC50 (P2Y purinoceptor 6 [2]) [µM] | EC50 (P2Y purinoceptor 4) [µM] | t1/2 [3] [h] | t1/2 [4] [h] | other results
1 | CONc1ccn([C@@H]2O[C@H](COP(=O)(O)OP(=O)(O)OP(=O)(O)OC[C@H]3O[C@@H](n4ccc(NOC)nc4=O)[C@H](O)[C@@H]3O)[C@@H](O)[C@H]2O)c(=O)n1 | 2.12 | 0.063 | 0.56 |  |  | 
2 | O=c1ccn([C@@H]2O[C@H](COP(=O)(O)OP(=O)(O)OP(=O)(O)O)[C@@H](O)[C@H]2O)c(=O)[nH]1 [URIDINE TRIPHOSPHATE] |  |  |  | 23 | 31 | 
3 | CO/N=c1/ccn([C@@H]2O[C@H](COP(=O)(O)OP(=O)(O)OP(=O)(O)Oc3ccccc3)[C@@H](O)[C@H]2O)c(=O)[nH]1 | > 10 | 3.49 |  |  |  | Activity (P2Y purinoceptor 2 [5]): < 50%
4 | CC(C)(C)O/N=c1/ccn([C@@H]2O[C@H](COP(=O)(O)OP(=O)(O)O)[C@@H](O)[C@H]2O)c(=O)[nH]1 | 3.51 |  | 6.23 |  |  | 
5 | CCN(CC)CC.CO/N=c1/ccn([C@@H]2O[C@H](COP(=O)(O)OP(=O)(O)OP(=O)(O)OC[C@H]3O[C@@H](n4ccc(=O)[nH]c4=O)[C@H](O)[C@@H]3O)[C@@H](O)[C@H]2O)c(=O)[nH]1 | 0.17 | 0.012 | 0.79 | 120 | 23 | Ratio EC50 (Homo sapiens [6]): 14; Ratio EC50 (Homo sapiens [7]): 66
6 | O=c1[nH]c(=O)n([C@@H]2O[C@H](COP(=O)(O)CP(=O)(O)O)[C@@H](O)[C@H]2O)cc1I |  | 0.13 |  |  |  | 
7 | CCN(CC)CC.CO/N=c1/ccn([C@@H]2O[C@H](COP(=O)(O)OP(=O)(O)O)[C@@H](O)[C@H]2O)c(=O)[nH]1 | 3.6 |  | 6.45 | 116 | 55 | 
8 | CCN(CC)CC.O=c1ccn([C@@H]2O[C@H](COP(=O)(O)CP(=O)(O)OP(=O)(O)O[C@H]3O[C@H](CO)[C@@H](O)[C@H](O)[C@H]3O)[C@@H](O)[C@H]2O)c(=O)[nH]1 |  | > 10 |  | 2.8 | 19 | Activity (P2Y purinoceptor 6 [8]): < 50%
9 | O=c1ccn([C@@H]2O[C@H](COP(=O)(O)CP(=O)(O)O)[C@@H](O)[C@H]2O)c(=O)[nH]1 |  | 0.7 |  |  |  | 
10 | O=c1[nH]c(=O)n([C@@H]2O[C@H](COP(=O)(O)OP(=O)(O)OP(=O)(O)O[C@H]3O[C@H](CO)[C@@H](O)[C@H](O)[C@H]3O)[C@@H](O)[C@H]2O)cc1I |  | 4.69 |  |  |  | 
11 | CCN(CC)CC.O=c1ccn([C@@H]2O[C@H](COP(=O)(O)OP(=O)(O)OP(=O)(O)O[C@H]3O[C@H](CO)[C@@H](O)[C@H](O)[C@H]3O)[C@@H](O)[C@H]2O)c(=O)[nH]1 |  | > 10 |  | 5.1 | 29 | Activity (P2Y purinoceptor 6 [8]): < 50%
12 | O=c1ccn([C@@]23C[C@H]2[C@H](COP(=O)(O)OP(=O)(O)OP(=O)(O)O)[C@@H](O)[C@H]3O)c(=O)[nH]1 | 0.08 | 1.37 | 0.3 |  |  | 
13 | O=C(Cn1c(=O)ccn([C@@H]2O[C@H](COP(=O)(O)OP(=O)(O)OP(=O)(O)O[C@H]3O[C@H](CO)[C@@H](O)[C@H](O)[C@H]3O)[C@@H](O)[C@H]2O)c1=O)c1ccccc1 |  | > 10 |  |  |  | Activity (P2Y purinoceptor 6 [8]): < 50%
14 | CCN(CC)CC.O=c1[nH]/c(=N\OCc2ccccc2)ccn1[C@@H]1O[C@H](COP(=O)(O)OP(=O)(O)O)[C@@H](O)[C@H]1O | 2.13 |  | 1.15 | 126 | 26 | Ratio EC50 (Homo sapiens [6]): 82; Ratio EC50 (Homo sapiens [7]): 44
15 | CCN(CC)CC.O=c1ccn([C@@H]2O[C@H](COP(=O)(O)OP(=O)(O)OP(=O)(O)Oc3ccccc3)[C@@H](O)[C@H]2O)c(=O)[nH]1 | > 10 | 2.13 |  | 164 | 43 | Activity (P2Y purinoceptor 6 [8]): < 50%; Activity (P2Y purinoceptor 2 [5]): < 50%
16 | O=c1[nH]c(=O)n([C@@H]2O[C@H](COP(=O)(O)OP(=O)(O)O)[C@@H](O)[C@H]2O)cc1I |  | 0.015 |  |  |  | 
17 | CO/N=c1/ccn([C@@H]2O[C@H](COP(=O)(O)CP(=O)(O)O)[C@@H](O)[C@H]2O)c(=O)[nH]1 |  |  |  |  |  | Activity (P2Y purinoceptor 2 [5]): < 50%
18 | CCN(CC)CC.O=c1ccn([C@@H]2O[C@H](COP(=O)(O)CP(=O)(O)OP(=O)(O)OC[C@H]3O[C@@H](n4ccc(=O)[nH]c4=O)[C@H](O)[C@@H]3O)[C@@H](O)[C@H]2O)c(=O)[nH]1 | > 10 | 1.3 |  | 34 | 62 | 
19 | CCN(CC)CC.O=c1ccn([C@@H]2O[C@H](COP(=O)(O)OP(=O)(O)OP(=O)(O)OC3CCCCC3)[C@@H](O)[C@H]2O)c(=O)[nH]1 | 2.28 | 6.99 |  | 193 | 62 | 
20 | CCO/N=c1/ccn([C@@H]2O[C@H](COP(=O)(O)OP(=O)(O)O)[C@@H](O)[C@H]2O)c(=O)[nH]1 | 0.28 |  | 0.18 |  |  | 
21 | CO/N=c1\ccn([C@@H]2O[C@H](COP(=O)(O)OP(=O)(O)OP(=O)(O)O)[C@@H](O)[C@H]2O)c(=O)[nH]1 | 0.05 | 0.08 | 0.05 |  |  | 
22 | CO/N=c1/ccn([C@@H]2O[C@H](COP(=O)(O)OP(=O)(O)OP(=O)(O)O[C@H]3O[C@H](CO)[C@@H](O)[C@H](O)[C@H]3O)[C@@H](O)[C@H]2O)c(=O)[nH]1 | > 10 | 0.18 |  |  |  | Activity (P2Y purinoceptor 2 [5]): < 50%
